# Experiments:
# Type in all cases: functional
# [1] = system: Mycolicibacterium smegmatis; test: Antimicrobial activity against Mycobacterium smegmatis UFPEDA 71 after 20 hrs by twofold serial dilution technique; details: UFPEDA 71, 20 h
# Outline: (§1)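 MIC was determined by twofold serial dilution. Bacteria were tested in plates at 10⁵ CFU/plate and read after 20 h. C. albicans was tested in tubes at 10³ CFU/tube and read after 48 h. All incubations were at 35 °C. Medium plus DMSO served as the negative control.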
# Enterococcus faecalis [2] = test: Antimicrobial activity against multidrug-resistant Enterococcus faecalis H.C. 21944 isolate after 20 hrs by twofold serial dilution technique; details: H.C. 21944, 20 h
# Outline: (§2)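 Twofold serial dilution MIC in agar plates against Gram-positive strains and multidrug-resistant clinical isolates. Inoculum applied was 10⁵ CFU/plate. Plates with culture medium plus DMSO served as negative control. MIC was read after incubation at 35 °C for 20 h.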
# NCI-H292 [3] = test: Cytotoxicity against human NCI-H292 cells at 1.25 ug/mL after 72 hrs by MTT assay; details: NCI-H292, 72 h, read-out: GI
# Outline: (§3)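 MTT antiproliferative assay. Cells were diluted to 10⁵ cells/mL in 96-well plates and preincubated for 24 h at 37 °C in humid 5% CO₂. Compounds or vincristine (reference) were then added. Formazan was dissolved and OD read at 540 nm, compared with medium-only control cells. Run in triplicate.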
# HEp-2 [4] = test: Cytotoxicity against human Hep2 cells at 1.25 ug/mL after 72 hrs by MTT assay; details: HEp-2, 72 h, read-out: GI; outline: as §3
# Enterococcus faecalis [5] = test: Antimicrobial activity against Enterococcus faecalis UFPEDA 138 at 300 ug/disk after 24 hrs by disk diffusion method; details: UFPEDA 138, 24 h, read-out: IZ
# Outline: (§4)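 Preliminary screen by disk diffusion. Paper disks (6 mm) holding 300 µg of compound were placed on agar plates inoculated with a standardized microbial suspension. DMSO-only disks served as negative controls. A mean inhibition zone below 7 mm was scored as no sensitivity. Values are means, n = 3.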
# HEp-2 [6] = test: Cytotoxicity against human Hep2 cells at 5 ug/mL after 72 hrs by MTT assay; details: HEp-2, 72 h, read-out: GI; outline: as §3
# Staphylococcus aureus [7] = test: Antimicrobial activity against Staphylococcus aureus UFPEDA 01 after 20 hrs by twofold serial dilution technique; details: UFPEDA 01, 20 h; outline: as §2
# HEp-2 [8] = test: Cytotoxicity against human Hep2 cells at 10 ug/mL after 72 hrs by MTT assay; details: HEp-2, 72 h, read-out: GI; outline: as §3
# Micrococcus luteus [9] = test: Antimicrobial activity against Micrococcus luteus UFPEDA 06 at 300 ug/disk after 24 hrs by disk diffusion method; details: UFPEDA 06, 24 h, read-out: IZ; outline: as §4
# Staphylococcus aureus [10] = test: Antimicrobial activity against multidrug-resistant Staphylococcus aureus H.C. 20981 isolate after 20 hrs by twofold serial dilution technique; details: H.C. 20981, 20 h; outline: as §2
# Escherichia coli = test: Antimicrobial activity against Escherichia coli UFPEDA 224 at 300 ug/disk after 24 hrs by disk diffusion method; details: UFPEDA 224, 24 h, read-out: IZ; outline: as §4
# [11] = system: Mycolicibacterium smegmatis; test: Antimicrobial activity against Mycobacterium smegmatis UFPEDA 71 at 300 ug/disk after 24 hrs by disk diffusion method; details: UFPEDA 71, 24 h, read-out: IZ; outline: as §4
# Staphylococcus [12] = test: Antimicrobial activity against coagulase-negative Staphylococcus H.A.M. 278 isolate after 20 hrs by twofold serial dilution technique; details: H.A.M. 278, 20 h; outline: as §1
# Enterococcus faecalis [13] = test: Antimicrobial activity against multidrug-resistant Enterococcus faecalis H.C. 24708 isolate after 20 hrs by twofold serial dilution technique; details: H.C. 24708, 20 h; outline: as §2
# Enterococcus faecalis [14] = test: Antimicrobial activity against Enterococcus faecalis UFPEDA 138 after 20 hrs by twofold serial dilution technique; details: UFPEDA 138, 20 h; outline: as §1
# Staphylococcus [15] = test: Antimicrobial activity against coagulase-negative Staphylococcus H.A.M. 338 isolate after 20 hrs by twofold serial dilution technique; details: H.A.M. 338, 20 h; outline: as §1
# Bacillus subtilis [16] = test: Antimicrobial activity against Bacillus subtilis UFPEDA 16 after 20 hrs by twofold serial dilution technique; details: UFPEDA 16, 20 h; outline: as §1
# Candida albicans [17] = test: Antimicrobial activity against Candida albicans UFPEDA 1007 after 48 hrs by twofold serial dilution technique; details: UFPEDA 1007, 48 h; outline: as §1
# NCI-H292 [18] = test: Cytotoxicity against human NCI-H292 cells at 10 ug/mL after 72 hrs by MTT assay; details: NCI-H292, 72 h, read-out: GI; outline: as §3
# Bacillus subtilis [19] = test: Antimicrobial activity against Bacillus subtilis UFPEDA 16 at 300 ug/disk after 24 hrs by disk diffusion method; details: UFPEDA 16, 24 h, read-out: IZ; outline: as §4
# Serratia marcescens = test: Antimicrobial activity against Serratia marcescens UFPEDA 398 at 300 ug/disk after 24 hrs by disk diffusion method; details: UFPEDA 398, 24 h, read-out: IZ; outline: as §4
# Candida albicans [20] = test: Antimicrobial activity against Candida albicans UFPEDA 1007 at 300 ug/disk after 48 hrs by disk diffusion method; details: UFPEDA 1007, 48 h, read-out: IZ; outline: as §4
# NCI-H292 [21] = test: Cytotoxicity against human NCI-H292 cells at 2.5 ug/mL after 72 hrs by MTT assay; details: NCI-H292, 72 h, read-out: GI; outline: as §3
# Staphylococcus aureus [22] = test: Antimicrobial activity against multidrug-resistant Staphylococcus aureus H.C. 20905 isolate after 20 hrs by twofold serial dilution technique; details: H.C. 20905, 20 h; outline: as §2
# Enterococcus faecalis [23] = test: Antimicrobial activity against multidrug-resistant Enterococcus faecalis H.C. 24962 isolate after 20 hrs by twofold serial dilution technique; details: H.C. 24962, 20 h; outline: as §2
# NCI-H292 [24] = test: Cytotoxicity against human NCI-H292 cells at 5 ug/mL after 72 hrs by MTT assay; details: NCI-H292, 72 h, read-out: GI; outline: as §3
# Micrococcus luteus [25] = test: Antimicrobial activity against Micrococcus luteus UFPEDA 06 after 20 hrs by twofold serial dilution technique; details: UFPEDA 06, 20 h; outline: as §1
# Staphylococcus aureus [26] = test: Antimicrobial activity against multidrug-resistant Staphylococcus aureus H.C. 20489 isolate after 20 hrs by twofold serial dilution technique; details: H.C. 20489, 20 h; outline: as §2
# Pseudomonas aeruginosa = test: Antimicrobial activity against Pseudomonas aeruginosa UFPEDA 39 at 300 ug/disk after 24 hrs by disk diffusion method; details: UFPEDA 39, 24 h, read-out: IZ; outline: as §4
# Staphylococcus aureus [27] = test: Antimicrobial activity against Staphylococcus aureus UFPEDA 01 at 300 ug/disk after 24 hrs by disk diffusion method; details: UFPEDA 01, 24 h, read-out: IZ; outline: as §4
# Enterococcus faecalis [28] = test: Antimicrobial activity against multidrug-resistant Enterococcus faecalis H.C. 21752 isolate after 20 hrs by twofold serial dilution technique; details: H.C. 21752, 20 h; outline: as §2
# Staphylococcus aureus [29] = test: Antimicrobial activity against multidrug-resistant Staphylococcus aureus H.C. 21036 isolate after 20 hrs by twofold serial dilution technique; details: H.C. 21036, 20 h; outline: as §2
# Staphylococcus aureus [30] = test: Antimicrobial activity against multidrug-resistant Staphylococcus aureus H.C. 20794 isolate after 20 hrs by twofold serial dilution technique; details: H.C. 20794, 20 h; outline: as §2
# HEp-2 [31] = test: Cytotoxicity against human Hep2 cells at 2.5 ug/mL after 72 hrs by MTT assay; details: HEp-2, 72 h, read-out: GI; outline: as §3
# Staphylococcus aureus [32] = test: Antimicrobial activity against multidrug-resistant Staphylococcus aureus H.C. 21141 isolate after 20 hrs by twofold serial dilution technique; details: H.C. 21141, 20 h; outline: as §2
compound,measurement,setting,value
O=C1NC(=S)/C(=C/c2ccc(Cl)cc2Cl)S1,MIC,[1],4 µg/mL
same,MIC,Enterococcus faecalis [2],4 µg/mL
same,inhibition of growth at 1.25 µg/mL,NCI-H292 [3],12.1%
same,inhibition of growth at 1.25 µg/mL,HEp-2 [4],6.83%
same,zone of inhibition at 300 µg/disc,Enterococcus faecalis [5],18 mm
same,inhibition of growth at 5 µg/mL,HEp-2 [6],20%
same,MIC,Staphylococcus aureus [7],2 µg/mL
same,inhibition of growth at 10 µg/mL,HEp-2 [8],24.8%
same,zone of inhibition at 300 µg/disc,Micrococcus luteus [9],24 mm
same,MIC,Staphylococcus aureus [10],2 µg/mL
same,zone of inhibition at 300 µg/disc,Escherichia coli,< 7 mm
same,zone of inhibition at 300 µg/disc,[11],19 mm
same,MIC,Staphylococcus [12],4 µg/mL
same,MIC,Enterococcus faecalis [13],8 µg/mL
same,MIC,Enterococcus faecalis [14],16 µg/mL
same,MIC,Staphylococcus [15],2 µg/mL
same,MIC,Bacillus subtilis [16],2 µg/mL
same,MIC,Candida albicans [17],32 µg/mL
same,inhibition of growth at 10 µg/mL,NCI-H292 [18],38.4%
same,zone of inhibition at 300 µg/disc,Bacillus subtilis [19],24 mm
same,zone of inhibition at 300 µg/disc,Serratia marcescens,< 7 mm
same,zone of inhibition at 300 µg/disc,Candida albicans [20],15 mm
same,inhibition of growth at 2.5 µg/mL,NCI-H292 [21],14.7%
same,MIC,Staphylococcus aureus [22],2 µg/mL
same,MIC,Enterococcus faecalis [23],8 µg/mL
same,inhibition of growth at 5 µg/mL,NCI-H292 [24],29.3%
same,MIC,Micrococcus luteus [25],8 µg/mL
same,MIC,Staphylococcus aureus [26],2 µg/mL
same,zone of inhibition at 300 µg/disc,Pseudomonas aeruginosa,< 7 mm
same,zone of inhibition at 300 µg/disc,Staphylococcus aureus [27],23 mm
same,MIC,Enterococcus faecalis [28],4 µg/mL
same,MIC,Staphylococcus aureus [29],8 µg/mL
same,MIC,Staphylococcus aureus [30],2 µg/mL
same,inhibition of growth at 2.5 µg/mL,HEp-2 [31],15.3%
same,MIC,Staphylococcus aureus [32],4 µg/mL
O=C1NC(=S)/C(=C/c2cc(Cl)cc(Cl)c2Cl)S1,MIC,[1],32 µg/mL
same,MIC,Enterococcus faecalis [2],4 µg/mL
same,inhibition of growth at 1.25 µg/mL,NCI-H292 [3],14.2%
same,inhibition of growth at 1.25 µg/mL,HEp-2 [4],12.6%
same,zone of inhibition at 300 µg/disc,Enterococcus faecalis [5],19 mm
same,inhibition of growth at 5 µg/mL,HEp-2 [6],22.8%
same,MIC,Staphylococcus aureus [7],4 µg/mL
same,inhibition of growth at 10 µg/mL,HEp-2 [8],23.5%
same,zone of inhibition at 300 µg/disc,Micrococcus luteus [9],21 mm
same,MIC,Staphylococcus aureus [10],2 µg/mL
same,zone of inhibition at 300 µg/disc,Escherichia coli,< 7 mm
same,zone of inhibition at 300 µg/disc,[11],< 7 mm
same,MIC,Staphylococcus [12],2 µg/mL
same,MIC,Enterococcus faecalis [13],4 µg/mL
same,MIC,Enterococcus faecalis [14],2 µg/mL
same,MIC,Staphylococcus [15],2 µg/mL
same,MIC,Bacillus subtilis [16],2 µg/mL
same,MIC,Candida albicans [17],64 µg/mL
same,inhibition of growth at 10 µg/mL,NCI-H292 [18],40.5%
same,zone of inhibition at 300 µg/disc,Bacillus subtilis [19],< 7 mm
same,zone of inhibition at 300 µg/disc,Serratia marcescens,< 7 mm
same,zone of inhibition at 300 µg/disc,Candida albicans [20],< 7 mm
same,inhibition of growth at 2.5 µg/mL,NCI-H292 [21],33%
same,MIC,Staphylococcus aureus [22],2 µg/mL
same,MIC,Enterococcus faecalis [23],4 µg/mL
same,inhibition of growth at 5 µg/mL,NCI-H292 [24],39.7%
same,MIC,Micrococcus luteus [25],4 µg/mL
same,MIC,Staphylococcus aureus [26],2 µg/mL
same,zone of inhibition at 300 µg/disc,Pseudomonas aeruginosa,< 7 mm
same,zone of inhibition at 300 µg/disc,Staphylococcus aureus [27],16 mm
same,MIC,Enterococcus faecalis [28],4 µg/mL
same,MIC,Staphylococcus aureus [29],2 µg/mL
same,MIC,Staphylococcus aureus [30],2 µg/mL
same,inhibition of growth at 2.5 µg/mL,HEp-2 [31],21.8%
same,MIC,Staphylococcus aureus [32],2 µg/mL

# — ChEMBL document CHEMBL1158358, “Synthesis, antimicrobial and cytotoxic activities of some 5-arylidene-4-thioxo-thiazolidine-2-ones” (Eur J Med Chem, 2009)
